# Measurements pooled from the literature.
# Compare with care: the assays were run in different laboratories.
# Target: MAP kinase-activated protein kinase 2 (MAPKAPK2, Homo sapiens, UniProt P49137)
SMILES,observed,mode,method,concentration,quantity,value
COc1cc(Nc2ncc(F)c(Nc3ccc4c(n3)NC(=O)C(C)(C)O4)n2)cc(OC)c1OC,binding,,,10 µM,inhibition,0%
Cc1nn(C)cc1-c1nc2c(N3CCN(Cc4ccc(Cl)cc4)CC3)c(Cl)cnc2[nH]1,binding,,competition with immobilised ligand,1 µM,remaining binding,100%
Nc1ncc(-c2nc(N3CCOCC3)nc(N3CCOCC3)n2)c(C(F)F)n1,binding,,competition with immobilised ligand,10 µM,remaining binding,85%
O=c1[nH]c2ccccc2n1C1CCN(Cc2ccc(-c3[nH]c4cc5ncnc5cc4nc3-c3ccccc3)cc2)CC1,cell-free assay,,,0.5 µM,remaining signal,98.7%
COc1cc(Cl)c(C(=O)N[C@@H](CN[C@H]2CC[C@@H](N)CC2)Cc2ccc(C#N)cc2)cc1-c1ccc(CN[C@H](C)c2ccc(C)cc2)o1,enzyme activity,inhibitor,,1 µM,remaining activity,107%
C#Cc1n[nH]c2c(-c3cn(C(C)c4ccccn4)c(=O)[nH]c3=O)cc(F)cc12 (centres unmarked),enzyme activity,inhibitor,,1 µM,inhibition,13.1%
Cn1cncc1[C@@](O)(COc1ccc(C#N)cc1-c1ccc(OC(F)(F)F)cc1)c1ccc(C#N)cc1,cell-free assay,,competition with immobilised ligand,1 µM,remaining binding,61%
Cn1cc(-c2cc(F)cc(N3CCn4c(cc5c4CCCC5)C3=O)c2CO)cc(Nc2ccc(N3CCN(C4COC4)CC3)cn2)c1=O,enzyme activity,inhibitor,,0.1 µM,inhibition,5%
CC(C)(C)c1cc(C=C(C#N)C#N)cc(Br)c1O,enzyme activity,inhibitor,,0.5 µM,remaining activity,92.3%
Cn1cc(-c2cccc(N3CCc4c(sc5c4CC(C)(C)C5)C3=O)c2CO)cc(Nc2ccncn2)c1=O,enzyme activity,inhibitor,,1 µM,inhibition,-5%
COc1ncccc1-c1cnn2ccc(N3CCN(C(=O)OC(C)C)CC3)nc12,binding,,competition with immobilised ligand,1 µM,remaining binding,100%
